In ChEMBL document CHEMBL1139436, “Quantitative structure-activity relationship of sesquiterpene lactones as inhibitors of the transcription factor NF-kappaB” (J Med Chem, 2004) one finds IC100 and pIC100 data, which are given here for 39 compounds.

The target of test [1] is T1, Nuclear factor NF-kappa-B complex (Homo sapiens) (UniProt Q00653+P19838+Q04206). The test can be described thus: (§1) Concentration required for complete inhibition of Nuclear factor kappa B DNA binding. Format: protein-complex assay. Summed up:
(§2)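 Jurkat T cells (RPMI 1640, 10% FCS, penicillin/streptomycin) pretreated 1 h with sesquiterpene lactone, first at 10, 20, 50, 100 μM, then 1–5 μM or 200–300 μM as needed. Stimulated 1 h with 200 U/mL TNF-α. Total extracts (Totex high-salt buffer) analysed by EMSA with ³²P-labeled NF-κB oligonucleotide, 25 min at room temperature. IC100 is the lowest tested level fully blocking binding; intermediate values assigned the higher level. Each experiment reproduced at least once.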

Test [2] has as its target T1, Nuclear factor NF-kappa-B complex (Homo sapiens). The description is as §1. The format is protein-complex assay. The arrangement: unit not given here. An outline of the steps: as §2

SMILES strings stand for the structures.

T1 sequence (P19838 whole entry, looked up): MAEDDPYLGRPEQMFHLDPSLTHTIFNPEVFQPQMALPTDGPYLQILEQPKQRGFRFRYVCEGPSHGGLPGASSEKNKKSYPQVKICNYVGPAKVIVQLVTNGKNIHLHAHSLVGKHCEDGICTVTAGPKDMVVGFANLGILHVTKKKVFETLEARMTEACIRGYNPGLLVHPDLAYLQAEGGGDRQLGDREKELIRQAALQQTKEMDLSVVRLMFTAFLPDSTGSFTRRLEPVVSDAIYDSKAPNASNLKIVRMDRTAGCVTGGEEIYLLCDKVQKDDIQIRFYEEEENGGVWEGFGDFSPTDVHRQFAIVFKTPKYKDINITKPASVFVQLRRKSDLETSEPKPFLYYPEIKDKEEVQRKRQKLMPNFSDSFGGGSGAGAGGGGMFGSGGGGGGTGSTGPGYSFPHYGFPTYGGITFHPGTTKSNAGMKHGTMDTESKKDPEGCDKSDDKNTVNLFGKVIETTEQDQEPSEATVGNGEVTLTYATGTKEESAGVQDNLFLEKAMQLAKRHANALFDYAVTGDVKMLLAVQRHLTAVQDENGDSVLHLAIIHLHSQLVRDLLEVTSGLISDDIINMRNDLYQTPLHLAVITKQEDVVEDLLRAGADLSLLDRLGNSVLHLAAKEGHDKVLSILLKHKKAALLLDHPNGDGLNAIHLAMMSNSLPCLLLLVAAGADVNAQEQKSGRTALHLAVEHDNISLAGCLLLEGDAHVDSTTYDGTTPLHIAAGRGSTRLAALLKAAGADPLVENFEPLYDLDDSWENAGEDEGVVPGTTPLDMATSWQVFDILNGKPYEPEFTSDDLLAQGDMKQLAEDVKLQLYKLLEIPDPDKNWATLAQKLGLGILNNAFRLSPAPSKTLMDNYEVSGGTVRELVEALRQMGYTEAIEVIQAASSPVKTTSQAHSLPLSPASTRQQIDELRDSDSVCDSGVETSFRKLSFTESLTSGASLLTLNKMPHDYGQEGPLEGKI
T1 sequence (Q00653 whole entry, looked up): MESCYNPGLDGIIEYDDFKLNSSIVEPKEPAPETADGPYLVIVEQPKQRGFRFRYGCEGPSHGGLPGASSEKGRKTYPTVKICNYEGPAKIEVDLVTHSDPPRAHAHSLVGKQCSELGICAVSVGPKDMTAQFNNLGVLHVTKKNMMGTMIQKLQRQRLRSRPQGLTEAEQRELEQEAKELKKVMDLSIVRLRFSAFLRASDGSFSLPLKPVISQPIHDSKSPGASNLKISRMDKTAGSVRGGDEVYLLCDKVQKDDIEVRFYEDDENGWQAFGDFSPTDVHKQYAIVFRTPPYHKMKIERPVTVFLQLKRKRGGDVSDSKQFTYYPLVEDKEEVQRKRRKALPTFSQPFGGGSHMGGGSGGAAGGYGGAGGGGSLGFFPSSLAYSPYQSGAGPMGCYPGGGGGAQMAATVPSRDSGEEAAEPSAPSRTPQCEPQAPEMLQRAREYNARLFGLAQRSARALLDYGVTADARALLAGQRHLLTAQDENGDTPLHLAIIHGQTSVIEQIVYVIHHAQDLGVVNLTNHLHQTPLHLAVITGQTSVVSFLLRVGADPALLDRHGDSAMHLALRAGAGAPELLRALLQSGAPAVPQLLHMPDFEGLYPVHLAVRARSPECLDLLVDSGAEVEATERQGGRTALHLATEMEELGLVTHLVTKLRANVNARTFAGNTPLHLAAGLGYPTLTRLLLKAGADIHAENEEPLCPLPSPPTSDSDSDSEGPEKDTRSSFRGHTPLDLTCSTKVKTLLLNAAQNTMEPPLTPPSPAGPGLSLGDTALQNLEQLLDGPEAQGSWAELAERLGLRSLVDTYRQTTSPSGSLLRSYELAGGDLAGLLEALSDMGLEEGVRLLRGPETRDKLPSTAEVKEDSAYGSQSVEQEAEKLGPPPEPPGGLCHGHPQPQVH
T1 sequence (Q04206 whole entry, looked up): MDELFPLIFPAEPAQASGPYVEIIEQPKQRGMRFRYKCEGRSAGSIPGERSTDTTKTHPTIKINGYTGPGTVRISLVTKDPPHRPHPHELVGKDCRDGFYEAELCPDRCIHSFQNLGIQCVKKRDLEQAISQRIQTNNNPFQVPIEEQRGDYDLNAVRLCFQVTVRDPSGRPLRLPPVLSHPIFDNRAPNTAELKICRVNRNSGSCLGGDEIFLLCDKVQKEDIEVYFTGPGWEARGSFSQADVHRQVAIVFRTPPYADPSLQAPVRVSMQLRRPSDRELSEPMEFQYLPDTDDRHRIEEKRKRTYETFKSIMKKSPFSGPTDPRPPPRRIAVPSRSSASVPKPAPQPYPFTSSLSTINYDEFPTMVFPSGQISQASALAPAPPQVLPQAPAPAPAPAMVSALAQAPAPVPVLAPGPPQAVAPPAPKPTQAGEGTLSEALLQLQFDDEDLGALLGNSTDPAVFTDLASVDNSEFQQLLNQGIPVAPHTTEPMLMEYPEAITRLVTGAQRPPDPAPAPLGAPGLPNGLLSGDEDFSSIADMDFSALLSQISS

In test [1], `C=C(C)C(=O)O[C@H]1C/C(C)=C/C(=O)/C=C(/C)[C@H](O)[C@H]2OC(=O)C(=C)[C@@H]21` showed an IC100 of 10 µM. The compound also showed a pIC100 in test [2] of -1.

Compound `C=C(C)C(=O)O[C@H]1[C@H]2C(=C)C(=O)O[C@@H]2/C=C(/COC(C)=O)CC/C=C(/C=O)[C@@H]1O` had an IC100 in test [1] of 5 µM. This compound yielded a pIC100 in test [2] of -0.69.

Take `C=C1C(=O)C[C@H]2C(=C)C(=O)O[C@@H]2/C=C(/COC(=O)CC(C)C)CC[C@H]1OC`: in test [1], the IC100 was 12.5 µM. Also, in test [2], the pIC100 was -1.09.

The compound `C=C1C(=O)O[C@@H]2/C=C(/C)[C@]3(O)O[C@@](C)(C[C@@H]3OC)C[C@@H](OC(=O)C(C)C)[C@@H]12` displayed an IC100 in test [1] of 200 µM. Further, the pIC100 in test [2] was -2.3.

In turn, `C=C(C)C(=O)OC/C1=C/C[C@@H]2C(=C)C(=O)O[C@H]2C/C(CO)=C\CC1` registered an IC100 in test [1] of 50 µM. This compound also returned a pIC100 in test [2] of -1.3.

As for `C=C(C)C(=O)O[C@@H]1C=C(C=O)CCCC(=C)[C@H](O)[C@H]2OC(=O)C(=C)[C@@H]21`, the IC100 in test [1] turned out to be 10 µM. In test [2], this compound registered a pIC100 of -1.

The compound `C=C1C(=O)O[C@H]2C/C(CO)=C\CC/C(COC(=O)C(C)C)=C\C[C@H]12` displayed an IC100 in test [1] of 50 µM. The compound further returned a pIC100 in test [2] of -1.69.

`C=C(C)C(=O)O[C@@H]1/C=C(/C=O)CCCC(=C)[C@H](O)[C@H]2OC(=O)C(=C)[C@@H]21` displayed an IC100 in test [1] of 5 µM. This compound showed a pIC100 in test [2] of -0.69.

In test [1], `C=C(C)C(=O)O[C@@H]1C[C@](C)(O)[C@@H]2C(=O)C=C(C)[C@@H]2[C@H]2OC(=O)C(=C)[C@@H]21` gave an IC100 of 50 µM. Also, the pIC100 in test [2] is -1.69.

Compound `C=C(C)C(=O)O[C@@H]1C[C@]2(C)CC[C@@](OC)(O2)/C(C)=C\[C@H]2OC(=O)C(=C)[C@@H]21` displayed an IC100 in test [1] of 200 µM. This compound also gave a pIC100 in test [2] of -2.3.

`C=C1C(=O)O[C@@H]2/C=C(/CO)C3=CC(=O)[C@@](C)(C[C@H](OC(=O)/C(C)=C/C)[C@@H]12)O3`: the IC100 in test [1] was 5 µM. The pIC100 in test [2] is -0.69.

`C=C1C(=O)O[C@@H]2C[C@H](C)C3=CC(=O)[C@H](C)[C@@H]3C[C@H]12` had an IC100 in test [1] of 50 µM. The same compound displayed a pIC100 in test [2] of -1.69.

Compound `C=C(C)C(=O)O[C@@H]1/C=C(/C=O)CCC[C@@]2(CO2)[C@H](O)[C@H]2OC(=O)C(=C)[C@@H]21` came in with an IC100 in test [1] of 5 µM. This compound registered a pIC100 in test [2] of -0.69.

Turning to `C=C1C(=O)O[C@@H]2[C@H]3C(C)=C(Cl)C(=O)C3=C(C)CC[C@@H]12`, the IC100 in test [1] came out at 20 µM. The compound also yielded a pIC100 in test [2] of -1.3.

In turn, `C=C(C)C(=O)O[C@@H]1/C=C(\C=O)CCC[C@@]2(CO2)[C@H](O)[C@H]2OC(=O)C(=C)[C@@H]21` gave an IC100 in test [1] of 5 µM. In addition, the pIC100 in test [2] was -1.

Consider `C=C1C(=O)O[C@@H]2/C=C(/COC(=O)C(C)C)CC/C=C(/CO)C(=O)C[C@@H]12`, for which, in test [1], the IC100 was 12.5 µM. In test [2], the pIC100 was -1.09.

Compound `C=C1C[C@@H]2OC(=O)C(=C)[C@H]2[C@H](O)/C=C(\C)CCC1=O` registered an IC100 in test [1] of 50 µM. Further, the pIC100 in test [2] was -1.69.

`C=C1C(=O)O[C@H]2C/C(CO)=C\CC/C(COC(=O)C(C)CO)=C\C[C@H]12` (stereo partly drawn) displayed an IC100 in test [1] of 100 µM. In addition, the pIC100 in test [2] is -2.

For the compound `C=C(C)C(=O)O[C@H]1C[C@@]2(C)OC(=CC2=O)/C(CO)=C\[C@H]2OC(=O)C(=C)[C@H]12`, the IC100 in test [1] stood at 20 µM. The same compound had a pIC100 in test [2] of -1.3.

`C=C1C(=O)O[C@@H]2C[C@H](C)C3=C(C[C@H]12)[C@@H](C)CC3=O` had an IC100 in test [1] of 20 µM. The same compound gave a pIC100 in test [2] of -1.3.

Compound `C=C1C(=O)O[C@H]2C[C@H](C)C3=C(C[C@H]12)[C@@H](C)CC3=O` yielded an IC100 in test [1] of 20 µM. In addition, the pIC100 in test [2] was -1.3.

`C=C1C(=O)O[C@@H]2[C@H]3C(C)=CC[C@H]3[C@](C)(O)C[C@H](O)[C@@H]12`: the IC100 in test [1] is 100 µM. The same compound showed a pIC100 in test [2] of -2.

In test [1], `C=C(C)C(=O)O[C@@H]1CC(C)=C2C(=O)C=C(C)[C@@H]2[C@H]2OC(=O)C(=C)[C@@H]21` came in with an IC100 of 10 µM. For the same compound, the pIC100 in test [2] was -1.

With `CC[C@@H](C)[C@@]1(O)O[C@H]2C[C@@]3(C)OC(=CC3=O)/C(COC(C)=O)=C\[C@H]3OC(=O)[C@@]1(C)C23` (stereo partly drawn), the IC100 in test [1] was 5 µM. This compound gave a pIC100 in test [2] of -0.69.

With `C=C1C(=O)C=C2[C@H]1C[C@@H]1C(=C)C(=O)O[C@H]1C[C@@H]2C`, the IC100 in test [1] came out at 5 µM. The same compound registered a pIC100 in test [2] of -0.69.

Turning to `C=C(C)C(=O)O[C@@H]1C[C@@]2(C)OC(=CC2=O)/C(C)=C\[C@H]2OC(=O)C(=C)[C@@H]21`, the IC100 in test [1] came out at 10 µM. In addition, in test [2], the pIC100 was -1.

`C=C(C)C(=O)O[C@H]1C/C(C)=C\[C@@]2(OC)C=C(C)[C@H](O2)[C@H]2OC(=O)C(=C)[C@@H]21` gave an IC100 in test [1] of 10 µM. The same compound had a pIC100 in test [2] of -1.

Turning to `C=C1C(=O)O[C@@H]2/C=C(/CO)C3=CC(=O)[C@@](C)(C[C@@H](OC(=O)/C(C)=C/C)[C@@H]12)O3`, in test [1], the IC100 came to 5 µM. In test [2], this compound showed a pIC100 of -0.69.

In turn, `C=C1C(=O)O[C@H]2[C@H]1[C@@H](OC(=O)/C(C)=C/C)C/C(C)=C\[C@@]1(OC)C=C(C)[C@@H]2O1` came in with an IC100 in test [1] of 10 µM. Moreover, in test [2], the pIC100 was -1.

Compound `C=C(C)C(=O)O[C@@H]1C[C@@](C)(O)[C@@H]2C(=O)C=C(C)[C@@H]2[C@H]2OC(=O)C(=C)[C@@H]21` yielded an IC100 in test [1] of 20 µM. The pIC100 in test [2] is -1.3.

`C=C(C)C(=O)O[C@H]1[C@H]2C(=C)C(=O)O[C@@H]2[C@@H](O)C(=C)CC/C=C(/C=O)[C@@H]1OC(C)=O` registered an IC100 in test [1] of 10 µM. This compound also came in with a pIC100 in test [2] of -1.

`C=C(C)C(=O)O[C@H]1[C@H]2C(=C)C(=O)O[C@@H]2/C=C(/C)CC/C=C(/C=O)[C@@H]1O` returned an IC100 in test [1] of 10 µM. In test [2], this compound had a pIC100 of -1.

Take `C=C1C(=O)O[C@H]2[C@H]1CCC(C)=C1C(=O)[C@H]3O[C@@]3(C)[C@@H]12`: in test [1], the IC100 is 5 µM. This compound also showed a pIC100 in test [2] of -0.69.

`C=C1C(=O)C=C2[C@H]1C[C@@H]1C(=C)C(=O)O[C@@H]1C[C@@H]2C` returned an IC100 in test [1] of 10 µM. In addition, the pIC100 in test [2] was -1.

Take `C=C(C)C(=O)O[C@H]1C[C@@]2(C)OC(=CC2=O)C(=C)[C@@H](O)[C@H]2OC(=O)C(=C)[C@@H]21`: the IC100 in test [1] worked out at 10 µM. This compound returned a pIC100 in test [2] of -1.

In the case of `C=C1C(=O)O[C@@H]2/C=C(/C)CC/C=C(/C)CC[C@@]12O`, the IC100 in test [1] was 10 µM. In addition, the pIC100 in test [2] was -1.

In test [1], `C=C1C(=O)O[C@@H]2/C=C(/COC(=O)CC(C)C)C[C@H](OC(C)=O)/C=C(/CO)C(=O)C[C@@H]12` returned an IC100 of 12.5 µM. The compound further returned a pIC100 in test [2] of -1.09.

`C=C1C(=O)O[C@H]2C3=C(C(=O)C[C@@H]3C)[C@@H](C)CC[C@@H]12` registered an IC100 in test [1] of 20 µM. Besides, the pIC100 in test [2] was -1.3.

For `C=C1C(=O)C[C@H]2C(=C)C(=O)O[C@@H]2/C=C(/COC(=O)C(C)C)CC[C@@H]1OC`, the IC100 in test [1] was 25 µM. Further, the pIC100 in test [2] is -1.09.
